Test results reported in ChEMBL document CHEMBL1147862, “Studies on synthesis and pharmacological activities of 3,6-disubstituted-1,2,4-triazolo[3,4-b]-1,3,4-thiadiazoles and their dihydro analogues” (2007).

What was measured:
Assay type in all cases: functional
Mus musculus [1] = assay: Analgesic activity in Swiss mouse assessed as increase in reaction time at 20 mg/kg, po after 30 mins by Eddy's hot plate technique
Procedure, shortened: (§1)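 Swiss mice of either sex, 25–35 g, placed one at a time on a hot plate held at 55 °C. End point is paw licking or jumping, whichever comes first, with a 15 s cut-off to avoid paw injury. Reaction time is recorded and reported as percent increase in reaction time.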

Mus musculus [2] = assay: Analgesic activity in Swiss mouse assessed as increase in reaction time at 20 mg/kg, po after 60 mins by Eddy's hot plate technique; procedure, shortened: as §1
Mus musculus [3] = assay: Analgesic activity in Swiss mouse assessed as increase in reaction time at 20 mg/kg, po after 90 mins by Eddy's hot plate technique; procedure, shortened: as §1
Candida albicans [4] = assay: Antifungal activity against Candida albicans at 10 ug/ml by paper disc method; conditions: read-out: IZ
Candida albicans [5] = assay: Antifungal activity against Candida albicans at 20 ug/ml by paper disc method; conditions: read-out: IZ
Candida albicans [6] = assay: Antifungal activity against Candida albicans at 30 ug/ml by paper disc method; conditions: read-out: IZ
Aspergillus niger [7] = assay: Antifungal activity against Aspergillus niger at 10 ug/ml by paper disc method; conditions: read-out: IZ
Aspergillus niger [8] = assay: Antifungal activity against Aspergillus niger at 20 ug/ml by paper disc method; conditions: read-out: IZ
Aspergillus niger [9] = assay: Antifungal activity against Aspergillus niger at 30 ug/ml by paper disc method; conditions: read-out: IZ
Escherichia coli [10] = assay: Antibacterial activity against Escherichia coli at 10 ug/ml by agar plate diffusion technique; conditions: read-out: IZ
Escherichia coli [11] = assay: Antibacterial activity against Escherichia coli at 20 ug/ml by agar plate diffusion technique; conditions: read-out: IZ
Escherichia coli [12] = assay: Antibacterial activity against Escherichia coli at 30 ug/ml by agar plate diffusion technique; conditions: read-out: IZ
Pseudomonas aeruginosa [13] = assay: Antibacterial activity against Pseudomonas aeruginosa at 10 ug/ml by agar plate diffusion technique; conditions: read-out: IZ
Pseudomonas aeruginosa [14] = assay: Antibacterial activity against Pseudomonas aeruginosa at 20 ug/ml by agar plate diffusion technique; conditions: read-out: IZ
Pseudomonas aeruginosa [15] = assay: Antibacterial activity against Pseudomonas aeruginosa at 30 ug/ml by agar plate diffusion technique; conditions: read-out: IZ
Bacillus subtilis [16] = assay: Antibacterial activity against Bacillus subtilis at 10 ug/ml by agar plate diffusion technique; conditions: read-out: IZ
Bacillus subtilis [17] = assay: Antibacterial activity against Bacillus subtilis at 20 ug/ml by agar plate diffusion technique; conditions: read-out: IZ
Bacillus subtilis [18] = assay: Antibacterial activity against Bacillus subtilis at 30 ug/ml by agar plate diffusion technique; conditions: read-out: IZ
Staphylococcus aureus [19] = assay: Antibacterial activity against Staphylococcus aureus at 10 ug/ml by agar plate diffusion technique; conditions: read-out: IZ
Staphylococcus aureus [20] = assay: Antibacterial activity against Staphylococcus aureus at 20 ug/ml by agar plate diffusion technique; conditions: read-out: IZ
Staphylococcus aureus [21] = assay: Antibacterial activity against Staphylococcus aureus at 30 ug/ml by agar plate diffusion technique; conditions: read-out: IZ
Rattus norvegicus [22] = assay: Antiinflammatory activity in Wistar Albino rat assessed as inhibition of carrageenan-induced paw oedema at 20 mg/kg after 1 hr relative to control
Procedure, shortened: (§2)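 Wistar albino rats, 150–200 g, six per group, dosed orally with a 20 mg/kg suspension; control gets 0.1 ml 1% gum acacia. After 30 min, 0.1 ml 1% carrageenan in saline is injected subplantar into the right hind paw. Paw volume is read by plethysmograph at 0–4 h. Inhibition = 100(1 − Vtest/Vcontrol) on mean volume increase.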

Rattus norvegicus [23] = assay: Antiinflammatory activity in Wistar Albino rat assessed as inhibition of carrageenan-induced paw oedema at 20 mg/kg after 2 hrs relative to control; procedure, shortened: as §2
Rattus norvegicus [24] = assay: Antiinflammatory activity in Wistar Albino rat assessed as inhibition of carrageenan-induced paw oedema at 20 mg/kg after 3 hrs relative to control; procedure, shortened: as §2
Rattus norvegicus [25] = assay: Antiinflammatory activity in Wistar Albino rat assessed as inhibition of carrageenan-induced paw oedema at 20 mg/kg after 4 hrs relative to control; procedure, shortened: as §2

Row | Structure (SMILES) | Activity (Mus musculus [1]) | Activity (Mus musculus [2]) | Activity (Mus musculus [3]) | zone of inhibition at 10 µg/mL (Candida albicans [4]) | zone of inhibition at 20 µg/mL (Candida albicans [5]) | zone of inhibition at 30 µg/mL (Candida albicans [6]) | zone of inhibition at 10 µg/mL (Aspergillus niger [7]) | zone of inhibition at 20 µg/mL (Aspergillus niger [8]) | zone of inhibition at 30 µg/mL (Aspergillus niger [9]) | zone of inhibition at 10 µg/mL (Escherichia coli [10]) | zone of inhibition at 20 µg/mL (Escherichia coli [11]) | zone of inhibition at 30 µg/mL (Escherichia coli [12]) | zone of inhibition at 10 µg/mL (Pseudomonas aeruginosa [13]) | zone of inhibition at 20 µg/mL (Pseudomonas aeruginosa [14]) | zone of inhibition at 30 µg/mL (Pseudomonas aeruginosa [15]) | zone of inhibition at 10 µg/mL (Bacillus subtilis [16]) | zone of inhibition at 20 µg/mL (Bacillus subtilis [17]) | zone of inhibition at 30 µg/mL (Bacillus subtilis [18]) | zone of inhibition at 10 µg/mL (Staphylococcus aureus [19]) | zone of inhibition at 20 µg/mL (Staphylococcus aureus [20]) | further results
1 | COc1ccc(Cl)c(-c2nnc3n2NC(c2cccn2C)S3)c1 (stereo not given) | 4.38% | 6.2% | 19.67% | 4.3 mm | 7.4 mm | 12.6 mm | 4.71 mm | 7.65 mm | 12.9 mm | 3.82 mm | 6.9 mm | 10.1 mm | 3.9 mm | 7.1 mm | 11.9 mm | 3.6 mm | 6.82 mm | 9.33 mm | 3.82 mm | 6.1 mm | zone of inhibition at 30 µg/mL (Staphylococcus aureus [21]): 11 mm; inhibition in vivo at 20 mg/kg (Rattus norvegicus [22]): 14.1%; inhibition in vivo at 20 mg/kg (Rattus norvegicus [23]): 16.8%; inhibition in vivo at 20 mg/kg (Rattus norvegicus [24]): 18.5%; inhibition in vivo at 20 mg/kg (Rattus norvegicus [25]): 20.7%
2 | COc1ccc(Cl)c(-c2nnc3sc(-c4cc(-c5ccccc5)nc5ccccc45)nn23)c1 | 5.34% | 15.68% | 26.85% | 5.64 mm | 12.8 mm | 18.8 mm | 6.04 mm | 11.6 mm | 17.6 mm | 6.86 mm | 11.7 mm | 16.5 mm | 6.72 mm | 11.4 mm | 15.5 mm | 6.82 mm | 11.2 mm | 16.2 mm | 5.82 mm | 10.1 mm | zone of inhibition at 30 µg/mL (Staphylococcus aureus [21]): 16.4 mm; inhibition in vivo at 20 mg/kg (Rattus norvegicus [22]): 11.6%; inhibition in vivo at 20 mg/kg (Rattus norvegicus [23]): 17.2%; inhibition in vivo at 20 mg/kg (Rattus norvegicus [24]): 20.1%; inhibition in vivo at 20 mg/kg (Rattus norvegicus [25]): 24.5%
3 | COc1ccc(Cl)c(-c2nnc3sc(Cc4c(C)[nH]c5ccc(OC)cc45)nn23)c1 | 19.48% | 28.54% | 35.24% | 4.35 mm | 8.72 mm | 11.7 mm | 4.56 mm | 8.24 mm | 12.3 mm | 4.26 mm | 7.28 mm | 12.3 mm | 4.15 mm | 7.92 mm | 12.4 mm | 4.12 mm | 7.18 mm | 11.9 mm | 4.17 mm | 8.12 mm | zone of inhibition at 30 µg/mL (Staphylococcus aureus [21]): 12.1 mm; inhibition in vivo at 20 mg/kg (Rattus norvegicus [22]): 11.3%; inhibition in vivo at 20 mg/kg (Rattus norvegicus [23]): 20%; inhibition in vivo at 20 mg/kg (Rattus norvegicus [24]): 26.1%; inhibition in vivo at 20 mg/kg (Rattus norvegicus [25]): 32.7%
4 | Cc1occc1-c1nnc2sc(-c3ccnc(F)c3)nn12 | 4.13% | 6.2% | 16.43% | 8.82 mm | 16.6 mm | 23.8 mm | 7.36 mm | 13 mm | 22.7 mm | 8.54 mm | 14.3 mm | 20.8 mm | 8.39 mm | 15.2 mm | 21.3 mm | 8.12 mm | 14.8 mm | 19.9 mm | 7.9 mm | 14.2 mm | zone of inhibition at 30 µg/mL (Staphylococcus aureus [21]): 20.2 mm; inhibition in vivo at 20 mg/kg (Rattus norvegicus [22]): 16.7%; inhibition in vivo at 20 mg/kg (Rattus norvegicus [23]): 18.2%; inhibition in vivo at 20 mg/kg (Rattus norvegicus [24]): 20.4%; inhibition in vivo at 20 mg/kg (Rattus norvegicus [25]): 24.4%
5 | Cc1occc1-c1nnc2sc(-c3ccnc4ccccc34)nn12 | 5.62% | 10.24% | 19.24% | 5.78 mm | 11 mm | 19.2 mm | 6.14 mm | 12 mm | 19.6 mm | 8.74 mm | 15.3 mm | 19.4 mm | 8.17 mm | 14.2 mm | 19.1 mm | 8.14 mm | 14.1 mm | 19.8 mm | 8.16 mm | 14.1 mm | zone of inhibition at 30 µg/mL (Staphylococcus aureus [21]): 19.1 mm; inhibition in vivo at 20 mg/kg (Rattus norvegicus [22]): 12.5%; inhibition in vivo at 20 mg/kg (Rattus norvegicus [23]): 17.1%; inhibition in vivo at 20 mg/kg (Rattus norvegicus [24]): 20.3%; inhibition in vivo at 20 mg/kg (Rattus norvegicus [25]): 23.4%
6 | Cc1occc1-c1nnc2sc(-c3cc(-c4ccccc4)nc4ccccc34)nn12 | 4.86% | 14.48% | 21.1% | 6.27 mm | 14.8 mm | 19.4 mm | 5.92 mm | 11 mm | 17.7 mm | 7.64 mm | 13.2 mm | 17.4 mm | 7.12 mm | 12 mm | 17.3 mm | 6.16 mm | 11.8 mm | 16.9 mm | 6.18 mm | 12.7 mm | zone of inhibition at 30 µg/mL (Staphylococcus aureus [21]): 17.5 mm; inhibition in vivo at 20 mg/kg (Rattus norvegicus [22]): 11.8%; inhibition in vivo at 20 mg/kg (Rattus norvegicus [23]): 14.5%; inhibition in vivo at 20 mg/kg (Rattus norvegicus [24]): 16.4%; inhibition in vivo at 20 mg/kg (Rattus norvegicus [25]): 24.4%
7 | Cc1occc1-c1nnc2sc(Cc3c[nH]c4ccccc34)nn12 | 6.66% | 22.22% | 35.33% | 5.38 mm | 9.3 mm | 12.7 mm | 5.6 mm | 8.74 mm | 13.2 mm | 5.78 mm | 9.18 mm | 13.6 mm | 4.85 mm | 8.9 mm | 13.5 mm | 5.67 mm | 8.75 mm | 13.8 mm | 5.12 mm | 8.19 mm | zone of inhibition at 30 µg/mL (Staphylococcus aureus [21]): 13.5 mm; inhibition in vivo at 20 mg/kg (Rattus norvegicus [22]): 16%; inhibition in vivo at 20 mg/kg (Rattus norvegicus [23]): 21.5%; inhibition in vivo at 20 mg/kg (Rattus norvegicus [24]): 26.5%; inhibition in vivo at 20 mg/kg (Rattus norvegicus [25]): 30%
8 | COc1ccc(Cl)c(-c2nnc3sc(-c4cc(C)nc5ccccc45)nn23)c1 | 7.6% | 12.65% | 21.06% | 6.18 mm | 13.8 mm | 18.8 mm | 5.62 mm | 12.6 mm | 18.5 mm | 5.16 mm | 9.12 mm | 16.7 mm | 5.31 mm | 10.3 mm | 16.1 mm | 7.06 mm | 11.1 mm | 16.4 mm | 6.89 mm | 12.1 mm | zone of inhibition at 30 µg/mL (Staphylococcus aureus [21]): 16.1 mm; inhibition in vivo at 20 mg/kg (Rattus norvegicus [22]): 8.68%; inhibition in vivo at 20 mg/kg (Rattus norvegicus [23]): 20.2%; inhibition in vivo at 20 mg/kg (Rattus norvegicus [24]): 24.1%; inhibition in vivo at 20 mg/kg (Rattus norvegicus [25]): 27.4%
